# Results from different studies.
# Compare with care: the assays were run in different laboratories.
# ALOX12: Polyunsaturated fatty acid lipoxygenase ALOX12 (ALOX12, Homo sapiens, UniProt P18054)
# PAK5: Serine/threonine-protein kinase PAK 5 (PAK5, Homo sapiens, UniProt Q9P286)
# PIK3C2A: Phosphatidylinositol 4-phosphate 3-kinase C2 domain-containing subunit alpha (PIK3C2A, Homo sapiens, UniProt O00443)
Structure (SMILES),target,assay,system,setting,measurement,value
CCCCCc1cc(O)c2c(c1)OC(C)(CCC=C(C)C)C=C2 (centres unmarked),ALOX12,"enzyme activity in cells, inhibitor",PMNL,10 µM,remaining activity,122%
Nc1ncc(-c2nc(N3CCOCC3)nc(N3CCOCC3)n2)c(C(F)F)n1,"Serine/threonine-protein kinase RIO2 (RIOK2, Homo sapiens, UniProt Q9BVS4)","binding, competition with immobilised ligand",,10 µM,remaining binding,51%
C#Cc1n[nH]c2c(-c3cn([C@@H](C)c4ccccc4)c(=O)[nH]c3=O)cc(F)cc12,PAK5,"enzyme activity, inhibitor",,0.1 µM,inhibition,4.5%
CCN(CC)CCCC[C@H](NC(=O)[C@H](CC(C)C)NC(=O)[C@H](C)NC(=O)[C@H](Cc1ccccc1)NC(=O)c1ccc(C(C)(C)C)cc1)C(=O)N[C@@H](CO)C(=O)OC,"Bromodomain-containing protein 1, bromodomain (BRD1, Homo sapiens, UniProt O95696)","thermal stability, DSF",,25 µM,ΔTm,0.49 °C
COc1ncccc1-c1cnn2ccc(N3CCN(C(=O)OC(C)C)CC3)nc12,"Mitogen-activated protein kinase kinase kinase 13 (MAP3K13, Homo sapiens, UniProt O43283)","binding, competition with immobilised ligand",,1 µM,remaining binding,98%
Cn1cc(-c2cc(F)cc(N3CCn4c(cc5c4CCCC5)C3=O)c2CO)cc(Nc2ccc(N3CCN(C4COC4)CC3)cn2)c1=O,PIK3C2A,"enzyme activity, inhibitor",,0.1 µM,inhibition,-2%
C#Cc1n[nH]c2c(-c3cn([C@@H](C)c4ccccn4)c(=O)[nH]c3=O)cc(F)cc12,PAK5,"enzyme activity, inhibitor",,0.1 µM,inhibition,5.1%
COc1cc(Nc2ncc(F)c(Nc3ccc4c(n3)NC(=O)C(C)(C)O4)n2)cc(OC)c1OC,"Serine/threonine-protein kinase PLK4 (PLK4, Homo sapiens, UniProt O00444)",binding,,10 µM,inhibition,100%
CCCCCc1cc(O)c(C/C=C(\C)CCC=C(C)C)c(O)c1,ALOX12,"enzyme activity in cells, inhibitor",PMNL,10 µM,remaining activity,152%
Cc1nn(C)cc1-c1nc2c(N3CCN(Cc4ccc(Cl)cc4)CC3)c(Cl)cnc2[nH]1,"Rhodopsin kinase GRK1 (GRK1, Homo sapiens, UniProt Q15835)","binding, competition with immobilised ligand",,1 µM,remaining binding,100%
Cn1cc(-c2cccc(N3CCc4c(sc5c4CC(C)(C)C5)C3=O)c2CO)cc(Nc2ccncn2)c1=O,PIK3C2A,"enzyme activity, inhibitor",,1 µM,inhibition,0%
